# ChEMBL document CHEMBL1155341, “Synthesis and antibacterial activity of 7-(1,2,3,4-tetrahydropyrrolo[1,2-a]pyrazin-7-yl) quinolones” (2009)
# What was measured:
# Assay type in all cases: functional
# Escherichia coli = experiment: Antibacterial activity against ciprofloxacin susceptible Escherichia coli ATCC 25922 by broth microdilution method
# In short: (§1)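 Broth microdilution per CLSI (NCCLS M7-A5) guidelines; MIC taken as lowest concentration inhibiting visible growth. Strains are ciprofloxacin-susceptible reference strains.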
# Streptococcus pneumoniae [1] = experiment: Antibacterial activity against ciprofloxacin susceptible Streptococcus pneumoniae ATCC 49619 by broth microdilution method; in short: as §1
# Streptococcus pneumoniae [2] = experiment: Antibacterial activity against ciprofloxacin resistant Streptococcus pneumoniae OC5465 by broth microdilution method
# In short: (§2)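 MIC determined by broth microdilution following CLSI (formerly NCCLS) M7-A5 guidelines for aerobically growing bacteria. MIC is the lowest compound concentration inhibiting visible growth. Strains are ciprofloxacin-resistant clinical isolates tested within a six-strain abbreviated panel.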
# Streptococcus pneumoniae [3] = experiment: Antibacterial activity against ciprofloxacin resistant Streptococcus pneumoniae OC5458 by broth microdilution method; in short: as §2
# Staphylococcus aureus [4] = experiment: Antibacterial activity against ciprofloxacin susceptible Staphylococcus aureus subsp. aureus ATCC 13709 by broth microdilution method; in short: as §1
# Streptococcus pneumoniae [5] = experiment: Antibacterial activity against ciprofloxacin resistant Streptococcus pneumoniae OC5462 by broth microdilution method; in short: as §2
# Staphylococcus aureus [6] = experiment: Antimicrobial activity against Staphylococcus aureus subsp. aureus ATCC 13709 infected in po dosed Swiss Webster mouse treated 1 hr after infection measured fter 3 days; settings: ATCC 13709, po
# In short: (§3)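 Female Swiss-Webster mice infected ip with S. aureus ATCC13709; test compound given subcutaneously or orally 1 h post-infection; mortality followed for three days; untreated infected mice served as controls.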
# Staphylococcus aureus [7] = experiment: Antimicrobial activity against Staphylococcus aureus subsp. aureus ATCC 13709 infected in sc dosed Swiss Webster mouse treated 1 hr after infection measured fter 3 days; settings: ATCC 13709, sc; in short: as §3
SMILES,MIC (Escherichia coli),MIC (Streptococcus pneumoniae [1]),MIC (Streptococcus pneumoniae [2]),MIC (Streptococcus pneumoniae [3]),MIC (Staphylococcus aureus [4]),MIC (Streptococcus pneumoniae [5]),ED50 (Staphylococcus aureus [6]),ED50 (Staphylococcus aureus [7])
C[C@@H]1NCCn2cc(-c3cc4c(cc3F)C(=O)C(C(=O)O)CN4C3CC3)cc21 (stereo partly drawn),4 µg/mL,1 µg/mL,0.5 µg/mL,4 µg/mL,0.25 µg/mL,16 µg/mL,–,–
C[C@H]1NCCn2cc(-c3cc4c(cc3F)C(=O)C(C(=O)O)CN4C3CC3)cc21 (stereo partly drawn),4 µg/mL,1 µg/mL,0.25 µg/mL,8 µg/mL,0.25 µg/mL,16 µg/mL,–,–
C[C@@H]1NCCn2cc(-c3c(F)cc4c5c3OC[C@H](C)N5CC(C(=O)O)C4=O)cc21 (stereo partly drawn),4 µg/mL,1 µg/mL,0.5 µg/mL,4 µg/mL,0.25 µg/mL,8 µg/mL,–,–
C[C@@H]1NCCn2cc(-c3nc4c(cc3F)C(=O)C(C(=O)O)CN4c3ccc(F)cc3F)cc21 (stereo partly drawn),> 16 µg/mL,4 µg/mL,8 µg/mL,> 16 µg/mL,1 µg/mL,> 16 µg/mL,–,–
C[C@H]1Cn2cc(-c3ccc4c(c3OC(F)F)N(C3CC3)CC(C(=O)O)C4=O)cc2CN1 (stereo partly drawn),1 µg/mL,1 µg/mL,1 µg/mL,1 µg/mL,0.12 µg/mL,8 µg/mL,–,–
C[C@H]1Cn2cc(-c3cc4c(cc3F)C(=O)C(C(=O)O)CN4C3CC3)cc2CN1 (stereo partly drawn),2 µg/mL,0.5 µg/mL,0.12 µg/mL,2 µg/mL,0.06 µg/mL,4 µg/mL,–,–
C[C@H]1Cn2cc(-c3nc4c(cc3F)C(=O)C(C(=O)O)CN4c3ccc(F)cc3F)cc2CN1 (stereo partly drawn),16 µg/mL,1 µg/mL,2 µg/mL,16 µg/mL,0.12 µg/mL,16 µg/mL,–,–
COc1c(-c2cc3n(c2)CCN[C@@H]3C)c(F)cc2c1N(C1CC1)CC(C(=O)O)C2=O (stereo partly drawn),8 µg/mL,2 µg/mL,2 µg/mL,> 16 µg/mL,0.25 µg/mL,16 µg/mL,–,–
C[C@H]1Cn2cc(-c3c(F)cc4c5c3OC[C@H](C)N5CC(C(=O)O)C4=O)cc2CN1 (stereo partly drawn),4 µg/mL,1 µg/mL,0.5 µg/mL,4 µg/mL,0.25 µg/mL,8 µg/mL,–,–
COc1c(-c2cc3n(c2)C[C@H](C)NC3)c(F)cc2c1N(C1CC1)CC(C(=O)O)C2=O (stereo partly drawn),0.5 µg/mL,0.12 µg/mL,0.25 µg/mL,0.5 µg/mL,0.03 µg/mL,1 µg/mL,4 mg/kg,< 1.25 mg/kg
COc1c(-c2cc3n(c2)CCNC3)c(F)cc2c1N(C1CC1)CC(C(=O)O)C2=O (stereo not drawn),1 µg/mL,0.25 µg/mL,0.12 µg/mL,1 µg/mL,0.03 µg/mL,1 µg/mL,–,–
